Measurements: ChEMBL document CHEMBL3098117, “Identification and optimization of an aminoalcohol-carbazole series with antimalarial properties” (ACS Med Chem Lett, 2013)
Calls of active or inactive are those of the source. The rule behind the calls is not given here.

Experiments:
Cytochrome P450 3A4 = Cytochrome P450 3A4 (Homo sapiens, UniProt P08684); test: Inhibition of human recombinant CYP3A4 expressed in baculovirus-infected insect cells preincubated for 15 mins followed by substrate addition measured after 30 mins by luminescence assay; format: ADME; settings: recombinant enzyme, 0.5 h
Cytochrome P450 2C19 = Cytochrome P450 2C19 (Homo sapiens, UniProt P33261); test: Inhibition of human recombinant CYP2C19 expressed in baculovirus-infected insect cells preincubated for 15 mins followed by substrate addition measured after 30 mins by luminescence assay; format: ADME; settings: recombinant enzyme, 0.5 h
Plasmodium berghei = test: Antimalarial activity against Plasmodium berghei ANKA expressing GFP infected in NMRI mouse assessed as mean survival days at 100 mg/kg/day, po qd for 4 days measured at 24 hrs after last dose; format: functional
In short: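 P. berghei-infected mice dosed orally once daily on days 0–3, starting 4 h postinfection, in groups of 3, 10, 30 and 100 mg/kg/day. Red blood cell parasitemia and plasma exposure measured on day 4, 24 h after the last dose. Mean survival days then monitored over 26 further days.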

[1] = Genotoxicity in micronucleus (unknown origin) under metabolic conditions; format: ADME
Plasmodium falciparum = test: Antimalarial activity against chloroquine, pyrimethamine, quinine-resistant Plasmodium falciparum V1S; format: functional; settings: VS/1

Cytochrome P450 3A4, sequence (P08684 whole entry): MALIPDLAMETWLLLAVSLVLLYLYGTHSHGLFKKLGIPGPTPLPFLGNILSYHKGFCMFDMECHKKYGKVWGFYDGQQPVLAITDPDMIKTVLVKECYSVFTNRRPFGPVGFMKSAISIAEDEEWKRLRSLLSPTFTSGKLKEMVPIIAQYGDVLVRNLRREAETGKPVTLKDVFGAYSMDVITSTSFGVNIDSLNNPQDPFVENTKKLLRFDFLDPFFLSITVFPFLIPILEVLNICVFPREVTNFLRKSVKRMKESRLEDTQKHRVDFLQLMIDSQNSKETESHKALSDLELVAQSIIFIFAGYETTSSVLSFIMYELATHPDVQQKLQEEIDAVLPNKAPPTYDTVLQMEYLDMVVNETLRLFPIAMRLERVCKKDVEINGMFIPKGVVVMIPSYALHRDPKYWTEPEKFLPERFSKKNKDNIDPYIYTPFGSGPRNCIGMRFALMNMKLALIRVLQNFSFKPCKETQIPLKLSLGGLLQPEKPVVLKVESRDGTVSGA
Cytochrome P450 2C19, sequence (P33261 whole entry): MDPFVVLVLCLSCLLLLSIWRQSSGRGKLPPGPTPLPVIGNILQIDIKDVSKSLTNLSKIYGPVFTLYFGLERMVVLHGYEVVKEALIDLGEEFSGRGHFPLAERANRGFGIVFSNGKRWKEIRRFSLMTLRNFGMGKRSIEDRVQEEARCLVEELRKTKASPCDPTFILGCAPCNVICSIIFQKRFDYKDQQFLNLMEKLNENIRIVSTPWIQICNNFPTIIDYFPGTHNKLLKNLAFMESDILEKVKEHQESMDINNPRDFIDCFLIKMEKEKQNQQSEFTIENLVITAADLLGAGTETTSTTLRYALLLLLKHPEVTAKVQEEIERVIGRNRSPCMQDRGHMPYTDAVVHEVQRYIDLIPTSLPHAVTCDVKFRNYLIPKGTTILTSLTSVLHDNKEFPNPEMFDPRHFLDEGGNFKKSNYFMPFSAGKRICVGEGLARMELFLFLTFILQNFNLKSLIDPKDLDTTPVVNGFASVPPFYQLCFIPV

For `OC(CNC1CCCCC1)Cn1c2ccc(Br)cc2c2cc(Br)ccc21` (racemic), the “inhibition (INH)” value (Cytochrome P450 3A4) was “Active”, the “inhibition (INH)” value (Cytochrome P450 2C19) was “Active” and the MSD (Plasmodium berghei) was 30 days. For the same compound, the Activity [1] was “Non-toxic” and the Activity (Plasmodium falciparum) was “Active”.
